Values after ≈ are worked out from the molar mass of the structure shown.
System: Escherichia coli
Experiment: Inhibition of Escherichia coli dihydroneopterin aldolase assessed as [14C]glycolaldehyde formation using [14C]neopterin substrate by scintillation counting
Summary of the method: (§1)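 Enzyme from E. coli B grown in corn steep liquor medium with methionine and glutamic acid, homogenized, cleared of debris and heat-treated. Substrate is 14C-neopterin with unlabeled neopterin, reduced by dithionite to dihydroneopterin in ammonium acetate pH 9.6 with EDTA and mercaptoethanol. Test pteridines are dithionite-reduced. Incubation runs 30 min at 37 °C in the dark and is stopped with Norit A in 2 N acetic acid. The supernatant is scintillation counted.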

| ID50 [µg/mL] | SMILES |
| --- | --- |
| > 50 | Nc1nc(O)c2c(n1)NC(O)C(C(=O)O)=N2 (stereo unspecified) |
| > 50 | Nc1nc(O)c2c(n1)NCC=N2 |
| > 50 | OCC1=Nc2c(O)nc(S)nc2NC1 |
| > 50 | Nc1nc(N)c2c(n1)NCC(CO)=N2 |
| > 50 | Nc1nc(O)c2c(n1)NCC(C(=O)O)=N2 |
| > 50 | CCOC(OCC)C1=Nc2c(O)nc(N)nc2NC1 |
| > 50 | CC1=Nc2c(O)nc(N)nc2NC1 |
| 5 (≈ 24 µM) | NC(=O)C1=Nc2c(O)nc(N)nc2NC1 |
| > 50 | Nc1nc(O)c2c(n1)NCC(/C=N/O)=N2 |

The next lines start with the compound.

| SMILES | ID50 [µg/mL] |
| --- | --- |
| Nc1nc(O)c2c(n1)NC(CO)C=N2 (stereo unspecified) | > 50 |
| CC(C)C1=Nc2c(N)nc(N)nc2NC1C(C)C (stereo unspecified) | > 50 |
| Nc1nc2c(c(=O)[nH]1)N=C(CO)CN2 | 30 (≈ 154 µM) |
| Nc1nc(O)c2c(n1)NCC(CCCc1ccccc1)=N2 | > 50 |
| CC1(C)Nc2nc(N)nc(O)c2N=C1CO | 1 (≈ 4.48 µM) |
| CCCCCCCCC1=Nc2c(O)nc(N)nc2NC1 | > 50 |

System: Escherichia coli
Experiment: Inhibition of Escherichia coli dihydroneopterin aldolase assessed as [14C]glycolaldehyde formation using [14C]neopterin substrate at 50 ug/ml by scintillation counting
Summary of the method: as §1

| inhibition [%] | SMILES |
| --- | --- |
| 75 | Nc1nc2c(c(=O)[nH]1)N=C(C=O)CN2 |

Reference: ChEMBL document CHEMBL3272232, “Inhibitors of folate biosynthesis. 1. Inhibition of dihydroneopterin aldolase by pteridine derivatives” (J Med Chem, 1977)
